Test results taken from EPA's CvTdb concentration-time database.

Columns and labels:
Rat [1] = test: concentration in thymus after dosing; settings: 3 h; dosed: Bis 2-Chloroethoxy Methane; 20 mg/kg; iv; Male; F344
Rat [2] = test: concentration in liver after dosing; settings: 3 h; dosed: Bis 2-Chloroethoxy Methane; 20 mg/kg; iv; Male; F344
Rat [3] = test: concentration in heart after dosing; settings: 5 h; dosed: Bis 2-Chloroethoxy Methane; 20 mg/kg; iv; Male; F344
Rat [4] = test: concentration in plasma after dosing; settings: dosed: Bis 2-Chloroethoxy Methane, 40 mg/kg, iv, Male, Harlan Sprague Dawley
Rat [5] = test: concentration in plasma after dosing; settings: 10 min; dosed: Bis 2-Chloroethoxy Methane; 20 mg/kg; iv; Female; F344
Rat [6] = test: concentration in heart after dosing; settings: 2 h; dosed: Bis 2-Chloroethoxy Methane; 20 mg/kg; iv; Male; F344
Rat [7] = test: concentration in plasma after dosing; settings: 3 h; dosed: Bis 2-Chloroethoxy Methane; 20 mg/kg; iv; Female; F344
Rat [8] = test: concentration in heart after dosing; settings: 20 min; dosed: Bis 2-Chloroethoxy Methane; 20 mg/kg; iv; Male; F344
Rat [9] = test: concentration in plasma after dosing; settings: 1 h; dosed: Bis 2-Chloroethoxy Methane; 20 mg/kg; iv; Male; F344
Rat [10] = test: concentration in plasma after dosing; settings: 20 min; dosed: Bis 2-Chloroethoxy Methane; 20 mg/kg; iv; Female; F344
Rat [11] = test: concentration in heart after dosing; settings: 3 h; dosed: Bis 2-Chloroethoxy Methane; 20 mg/kg; iv; Female; F344
Rat [12] = test: concentration in plasma after dosing; settings: 20 min; dosed: Bis 2-Chloroethoxy Methane; 20 mg/kg; iv; Female; F344; remark: listed apart in the source
Rat [13] = test: concentration in plasma after dosing; settings: 20 min; dosed: Bis 2-Chloroethoxy Methane; 20 mg/kg; iv; Male; F344
Rat [14] = test: concentration in heart after dosing; settings: 1 h; dosed: Bis 2-Chloroethoxy Methane; 20 mg/kg; iv; Male; F344
Rat [15] = test: concentration in plasma after dosing; settings: dosed: Fluorotelomer alcohol 8+2, 24 mg/kg, oral, Male, Harlan Sprague Dawley
Rat [16] = test: concentration in plasma after dosing; settings: dosed: Fluorotelomer alcohol 8+2, 40 mg/kg, iv, Male, F344
Rat [17] = test: concentration in plasma after dosing; settings: dosed: Fluorotelomer alcohol 8+2, 40 mg/kg, iv, Male, F344; remark: listed apart in the source
Rat [18] = test: concentration in plasma after dosing; settings: 20 h; dosed: Di-n-butyl phthalate; 200 mg/kg; oral; Male; Sprague-Dawley
Rat [19] = test: concentration in plasma after dosing; settings: 40 min; dosed: Di-n-butyl phthalate; 20 mg/kg; iv; Male; Sprague-Dawley
Rat [20] = test: concentration in kidney after dosing; settings: 1848 h; dosed: Perfluorodecanoic acid; 10 mg/kg; oral; Male; Harlan Sprague Dawley
Rat [21] = test: concentration in plasma after dosing; settings: 2520 h; dosed: Perfluorodecanoic acid; 2 mg/kg; iv; Male; F344
Rat [22] = test: concentration in plasma after dosing; settings: dosed: Perfluorodecanoic acid, 2 mg/kg, oral, Male, Harlan Sprague Dawley
Rat [23] = test: concentration in plasma after dosing; settings: dosed: Perfluorodecanoic acid, 2 mg/kg, iv, Male, F344
Rat [24] = test: concentration in brain after dosing; settings: 1848 h; dosed: Perfluorodecanoic acid; 10 mg/kg; oral; Female; Harlan Sprague Dawley
Rat [25] = test: concentration in plasma after dosing; settings: 30 h; dosed: Primidone; 130 mg/kg; oral; Female; F344
Rat [26] = test: concentration in plasma after dosing; settings: 1.5 h; dosed: Primidone; 30 mg/kg; oral; Male; F344
Rat [27] = test: concentration in thymus after dosing; settings: 10 min; dosed: Thiodiglycolic Acid; 20 mg/kg; iv; Female; Harlan Sprague Dawley
Rat [28] = test: concentration in thymus after dosing; settings: 40 min; dosed: Thiodiglycolic Acid; 20 mg/kg; iv; Male; Harlan Sprague Dawley
Rat [29] = test: concentration in heart after dosing; settings: 10 h; dosed: Thiodiglycolic Acid; 20 mg/kg; iv; Male; F344
Rat [30] = test: concentration in liver after dosing; settings: 1 h; dosed: Thiodiglycolic Acid; 20 mg/kg; iv; Female; Harlan Sprague Dawley
Rat [31] = test: concentration in plasma after dosing; settings: 20 min; dosed: Thiodiglycolic Acid; 20 mg/kg; iv; Female; F344
Rat [32] = test: concentration in liver after dosing; settings: 10 h; dosed: Thiodiglycolic Acid; 20 mg/kg; iv; Female; Harlan Sprague Dawley
Rat [33] = test: concentration in plasma after dosing; settings: 0.25 h; dosed: dichloroacetic acid; 10 mg/kg; oral; Male; Harlan Sprague Dawley
Rat [34] = test: concentration in plasma after dosing; settings: dosed: dichloroacetic acid, 100 mg/kg, oral, Male, F344
human = test: concentration in plasma after dosing; negative times count back from the end of exposure; settings: dosed: trichloroethylene, 100 ppm, inhalation, duration: 4 hr, person
Outline: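 Sampling and analytical methods are those of each source and frequently went unreported. The concentration-versus-time and amount-versus-time points were compiled from published in vivo toxicokinetic studies and two structured collections. Most were digitised from plot screenshots with WebPlotDigitizer, with others copied from tables, in the reported units.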

Rat [35] = test: concentration in plasma after dosing; settings: dosed: dichloroacetic acid, 40 mg/kg, oral, Female, Harlan Sprague Dawley

ClCCOCOCCCl [Bis 2-Chloroethoxy Methane]
Settings	concentration in heart [ng/g]	concentration in liver [ng/g]	concentration in plasma [ng/mL]	concentration in thymus [ng/g]
Rat [1]	–	–	–	394
Rat [2]	–	130	–	–
Rat [3]	54.3	–	–	–
Rat [5]	–	–	9960	–
Rat [6]	450	–	–	–
Rat [7]	–	–	87.3	–
Rat [8]	6660	–	–	–
Rat [9]	–	–	1940	–
Rat [10]	–	–	3810	–
Rat [11]	124	–	–	–
Rat [12]	–	–	4820	–
Rat [13]	–	–	3180	–
Rat [14]	2450	–	–	–

Rat [4]
Settings	concentration in plasma [ng/mL]
8 h	22
40 min	8120

OCCC(F)(F)C(F)(F)C(F)(F)C(F)(F)C(F)(F)C(F)(F)C(F)(F)C(F)(F)F [Fluorotelomer alcohol 8+2]
Settings	concentration in plasma [ng/mL]
Rat [15], 0.25 h	176
Rat [15], 24 h	3.78
Rat [16], 0.5 h	5950
Rat [16], 9 h	68
Rat [17], 0.25 h	14200
Rat [17], 6 h	186

CCCCOC(=O)c1ccccc1C(=O)O [Mono-n-butyl phthalate]
Settings	concentration in plasma [ng/mL]
Rat [18]	1290
Rat [19]	8270

O=C(O)C(F)(F)C(F)(F)C(F)(F)C(F)(F)C(F)(F)C(F)(F)C(F)(F)C(F)(F)C(F)(F)F [Perfluorodecanoic acid]
Settings	concentration in brain [ng/g]	concentration in kidney [ng/g]	concentration in plasma [ng/mL]
Rat [20]	–	4700	–
Rat [21]	–	–	209
Rat [24]	680	–	–

concentration in plasma [ng/mL]
Settings	2 h	5 min	192 h	528 h	3360 h
Rat [22]	4900	–	–	2050	516
Rat [23]	–	8200	3280	–	–

CCC1(c2ccccc2)C(=O)NC(=O)NC1=O [Phenobarbital]
Settings	concentration in plasma [ng/mL]
Rat [25]	2120
Rat [26]	1940

O=C(O)CSCC(=O)O [Thiodiglycolic Acid]
Settings	concentration in heart [ng/g]	concentration in liver [ng/g]	concentration in plasma [ng/mL]	concentration in thymus [ng/g]
Rat [27]	–	–	–	10100
Rat [28]	–	–	–	3410
Rat [29]	483	–	–	–
Rat [30]	–	62700	–	–
Rat [31]	–	–	7410	–
Rat [32]	–	4910	–	–

O=C(O)C(Cl)Cl [dichloroacetic acid]
Settings	concentration in plasma [ng/mL]
Rat [33]	720

Settings	concentration in plasma [ng/mL]
Rat [34], 8 h	29200
Rat [34], 20 min	20400
Rat [35], 1.25 h	5690
Rat [35], 5 min	4330
human, 0.25 h	5
human, 4 h	7

human, during exposure
Settings	concentration in plasma [ng/mL]
-3.948 h	4
-3 h	4
-2 h	4
-1 h	4
